Columns and labels:
[1] = target: T1, Cannabinoid receptor 1 (Homo sapiens, UniProt P21554); experiment: biochemical; type: cell-based, CHO
[2] = Normalised area under the concentration time curve in rat; type: ADME
In short: (§1)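 Male Sprague–Dawley rats dosed 1.0 mg/kg iv via an implanted cannula (n = 1 or 2) and 2.0 mg/kg po by gavage (n = 3). Both doses were formulated at 1 mg/mL in TWEEN 80:EtOH:water (10:23:67). Plasma drug levels were measured by LC–MS/MS after protein precipitation, and PK parameters were derived. AUC was normalised to dose.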

[3] = Oral bioavailability in rat; type: ADME, organism-based; conditions: in vivo
In short: as §1

[4] = Half life in rat; type: ADME; conditions: in vivo
In short: as §1

[5] = target: T1, Cannabinoid receptor 1; experiment: Effective concentration against human recombinant cannabinoid receptor type 1 expressed in Chinese Hamster Ovary (CHO) cells; type: cell-based
In short: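 Functional assay on recombinant human CB1 receptor expressed in CHO cells, run in the presence of forskolin.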

[6] = Plasma clearance in rat; type: ADME, organism-based; conditions: read-out: Clp
In short: as §1

[7] = Volume distribution at steady state in rat; type: ADME, organism-based; conditions: in vivo, read-out: Vdss
In short: as §1

[8] = Brain-to-plasma ratio after 1 hr in rat; type: ADME
In short: (§2)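 Male Sprague-Dawley rats given 1.0 mg/kg iv by tail vein, formulated at 1 mg/mL in TWEEN 80:EtOH:water (10:23:67). Sampled at 0.25, 1, 2 and 4 h (n = 3 per time point). Plasma and brain levels measured by LC–MS/MS and expressed as the brain/plasma ratio.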

[9] = Brain-to-plasma ratio after 2 hrs in rat; type: ADME
In short: as §2

[10] = (§3) Brain-to-plasma ratio after 4 hrs in rat; type: ADME
In short: as §2

[11] = Brain-to-plasma ratio after 0.25 hrs in rat; type: ADME
In short: as §2

[12] = as §3; type: ADME, cell-free; conditions: read-out: B/P
In short: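 Male Sprague-Dawley rats were given 1.0 mg/kg iv via the tail vein, formulated at 1 mg/mL in TWEEN 80:EtOH:water (10:23:67). Three rats were used at each time point (0.25, 1, 2 and 4 h). Brain and plasma concentrations were measured by LC–MS/MS, and the brain-to-plasma ratio was taken at each time.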

T1 sequence (P21554 whole entry): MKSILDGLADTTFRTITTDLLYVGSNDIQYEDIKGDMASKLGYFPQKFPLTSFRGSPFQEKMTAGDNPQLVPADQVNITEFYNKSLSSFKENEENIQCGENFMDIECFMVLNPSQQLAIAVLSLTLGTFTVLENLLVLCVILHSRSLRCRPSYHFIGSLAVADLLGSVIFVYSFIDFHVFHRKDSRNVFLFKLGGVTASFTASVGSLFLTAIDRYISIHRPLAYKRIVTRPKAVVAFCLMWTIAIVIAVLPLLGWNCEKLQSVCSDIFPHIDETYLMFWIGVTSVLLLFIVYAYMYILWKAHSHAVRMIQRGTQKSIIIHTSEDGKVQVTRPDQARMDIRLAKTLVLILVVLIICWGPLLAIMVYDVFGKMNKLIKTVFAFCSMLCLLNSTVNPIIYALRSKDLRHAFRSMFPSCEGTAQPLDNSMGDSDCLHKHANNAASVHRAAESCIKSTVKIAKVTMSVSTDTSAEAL

Compound | IC50 [1] | other results
Cn1c(C(=O)NN2CCCCC2)nc(-c2ccc(Cl)cc2Cl)c1-c1ccc(Cl)cc1Cl | 16 nM | 
Cn1c(C(=O)NC2CCCCC2)nc(-c2ccc(Cl)cc2Cl)c1-c1ccc(Cl)cc1 | 4 nM | AUC nom [2]: 1.8 µM·kg·h/mg; bioavailability [3]: 30%; half-life [4]: 114 min; EC50 [5]: 18 nM; clearance [6]: 20 mL/min/kg; Vd [7]: 1.9 L/kg; Kp at 1 h [8]: 2.1; Kp at 2 h [9]: 1.3; Kp at 4 h [10]: 2.6; Kp at 0.25 h [11]: 0.8
Cc1ccc(-c2nc(C(=O)NC3CCCCC3)n(C)c2-c2ccc(C)cc2)cc1 | 900 nM | 
O=C(NC1CCCCC1)c1nc(-c2ccc(Cl)cc2Cl)c(-c2ccc(Cl)cc2)o1 | 80 nM | 
Cn1c(C(=O)NN2CCCCC2)nc(-c2ccccc2)c1-c1ccccc1 | 1900 nM | 
Cn1c(C(=O)NC2CCCCCC2)nc(-c2ccc(Cl)cc2Cl)c1-c1ccc(Cl)cc1 | 8 nM | 
O=C(NC1CCCCC1)c1nc(-c2ccc(Cl)cc2)c(-c2ccc(Cl)cc2)o1 | 500 nM | 
Cn1c(C(=O)NC(C)(C)C)nc(-c2ccc(Cl)cc2)c1-c1ccc(Cl)cc1 | 900 nM | 
Cn1c(C(=O)NN2CCCCC2)nc(-c2ccc(Cl)cc2Cl)c1-c1ccc(Cl)cc1 | 6.1 nM | AUC nom [2]: 1.3 µM·kg·h/mg; bioavailability [3]: 50%; half-life [4]: 144 min; EC50 [5]: 5 nM; Kp at 4 h [12]: 3.4; clearance [6]: 28 mL/min/kg; Vd [7]: 3.7 L/kg; Kp at 1 h [8]: 3.6; Kp at 2 h [9]: 2.9; Kp at 0.25 h [11]: 3
CCCCCCNC(=O)c1nc(-c2ccc(Cl)cc2)c(-c2ccc(Cl)cc2)n1C | 540 nM | 
O=C(NN1CCCCC1)c1nc(-c2ccc(Cl)cc2)c(-c2ccc(Cl)cc2)[nH]1 | 6000 nM | 
Cn1c(C(=O)NN2CCCCC2)nc(-c2ccc(Cl)cc2)c1-c1ccc(Cl)cc1 | 260 nM | EC50 [5]: 100 nM
O=C(NN1CCCCC1)c1nc(-c2ccc(Cl)cc2Cl)c(-c2ccc(Cl)cc2Cl)o1 | 200 nM | 
Cn1c(C(=O)NC2CCCCC2)nc(-c2ccc(Cl)cc2)c1-c1ccc(Cl)cc1 | 450 nM | EC50 [5]: 500 nM
O=C(NC1CCCCC1)c1nc(-c2ccc(Cl)cc2)c(-c2ccc(Cl)cc2Cl)o1 | 1000 nM | 
Cn1c(C(=O)NN2CCCCC2)nc(-c2ccc(Cl)cc2)c1-c1ccc(Cl)cc1Cl | 190 nM | 
CN(C(=O)c1nc(-c2ccc(Cl)cc2Cl)c(-c2ccc(Cl)cc2)n1C)C1CCCCC1 | 70 nM | 
Cn1c(C(=O)N2CCCCC2)nc(-c2ccccc2)c1-c1ccccc1 | 19000 nM | 
Cn1c(C(=O)Nc2ccccc2)nc(-c2ccc(Cl)cc2Cl)c1-c1ccc(Cl)cc1 | 60 nM | 
O=C(NN1CCCCC1)c1nc(-c2ccc(Cl)cc2)c(-c2ccc(Cl)cc2Cl)o1 | 470 nM | 
O=C(NC1CCCCC1)c1nc(-c2ccc(Cl)cc2Cl)c(-c2ccc(Cl)cc2Cl)o1 | 70 nM | 
Cn1c(C(=O)NC2CCCC2)nc(-c2ccc(Cl)cc2Cl)c1-c1ccc(Cl)cc1 | 17 nM | 
CCn1c(C(=O)NC2CCCCC2)nc(-c2ccc(Cl)cc2Cl)c1-c1ccc(Cl)cc1 | 4.1 nM | 
Cn1c(C(=O)NC2CCCCC2)nc(-c2ccc(Cl)cc2Cl)c1-c1ccc(Cl)cc1Cl | 5.2 nM | 
O=C(NN1CCCCC1)c1nc(-c2ccc(Cl)cc2Cl)c(-c2ccc(Cl)cc2)o1 | 260 nM | 
Cn1c(C(=O)NC2CCCCC2)nc(-c2ccc(Cl)cc2)c1-c1ccc(Cl)cc1Cl | 46 nM | 
Cn1c(C(=O)N2CCCCC2)nc(-c2ccc(Cl)cc2)c1-c1ccc(Cl)cc1 | 1100 nM | 
